Data from the M2OR odorant receptor database.
Where a chain is given by its changes, count along the chain named.

How the values were obtained:
Conditions in all cases: stereoisomer not certain
OR2A1 T73A R74C S168C = test system: T1, OR2A1 T73A R74C S168C
T1 sequence (whole entry): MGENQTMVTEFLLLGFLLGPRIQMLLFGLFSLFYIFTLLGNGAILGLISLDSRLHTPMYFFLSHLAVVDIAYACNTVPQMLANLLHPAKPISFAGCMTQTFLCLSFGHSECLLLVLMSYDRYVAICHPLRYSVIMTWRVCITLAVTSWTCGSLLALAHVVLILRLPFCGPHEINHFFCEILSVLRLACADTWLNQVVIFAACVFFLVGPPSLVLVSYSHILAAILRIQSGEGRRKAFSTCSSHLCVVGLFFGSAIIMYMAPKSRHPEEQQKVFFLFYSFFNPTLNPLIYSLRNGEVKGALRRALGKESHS
In short: (§1)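 Values were gathered from published papers (main text and supplementary material), with extra details requested from the original authors when needed, and checked for typos and inconsistencies. Each receptor–molecule pair is called responsive (active) if the original authors judged the measured signal statistically different from baseline, and non-responsive (inactive) otherwise. Assay methods varied by source, often transient mammalian cell-line luciferase assays. Recorded details include cell line, G-protein, co-transfected protein and tags.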

OR2A12 (Homo sapiens) = target: T2, OR2A12 (Homo sapiens) (UniProt Q8NGT7)
T2 sequence (whole entry): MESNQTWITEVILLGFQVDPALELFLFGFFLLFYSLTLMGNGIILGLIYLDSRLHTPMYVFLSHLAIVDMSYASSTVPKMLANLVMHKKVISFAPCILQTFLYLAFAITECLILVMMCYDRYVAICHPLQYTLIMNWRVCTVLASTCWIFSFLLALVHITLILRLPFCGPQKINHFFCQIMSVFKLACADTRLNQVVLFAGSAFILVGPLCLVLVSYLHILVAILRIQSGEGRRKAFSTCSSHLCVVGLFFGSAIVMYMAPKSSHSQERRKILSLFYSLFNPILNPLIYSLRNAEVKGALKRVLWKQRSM
In short: as §1

OR2A14 (Homo sapiens) = target: T3, OR2A14 (Homo sapiens) (UniProt Q96R47)
T3 sequence (whole entry): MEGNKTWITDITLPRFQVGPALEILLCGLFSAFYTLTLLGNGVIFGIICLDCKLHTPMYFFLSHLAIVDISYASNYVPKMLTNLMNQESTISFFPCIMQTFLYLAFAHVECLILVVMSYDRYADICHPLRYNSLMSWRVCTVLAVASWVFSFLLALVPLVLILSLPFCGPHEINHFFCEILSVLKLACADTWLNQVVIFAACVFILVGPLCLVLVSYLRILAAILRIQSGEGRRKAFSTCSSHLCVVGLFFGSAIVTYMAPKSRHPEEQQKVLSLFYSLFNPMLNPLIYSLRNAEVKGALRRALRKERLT
In short: as §1

OR2A2 (Homo sapiens) = target: T4, OR2A2 (Homo sapiens) (UniProt Q6IF42)
T4 sequence (whole entry): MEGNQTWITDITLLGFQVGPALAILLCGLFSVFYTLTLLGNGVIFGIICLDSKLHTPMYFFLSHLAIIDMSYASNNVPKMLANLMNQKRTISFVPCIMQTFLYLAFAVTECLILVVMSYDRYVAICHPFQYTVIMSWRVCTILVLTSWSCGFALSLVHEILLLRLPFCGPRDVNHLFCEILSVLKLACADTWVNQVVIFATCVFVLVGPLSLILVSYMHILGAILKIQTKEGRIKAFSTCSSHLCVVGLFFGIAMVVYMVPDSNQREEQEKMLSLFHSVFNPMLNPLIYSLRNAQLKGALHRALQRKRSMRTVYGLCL
In short: as §1

OR2A25 (Homo sapiens) = target: T5, OR2A25 (Homo sapiens) (UniProt A4D2G3)
T5 sequence (whole entry): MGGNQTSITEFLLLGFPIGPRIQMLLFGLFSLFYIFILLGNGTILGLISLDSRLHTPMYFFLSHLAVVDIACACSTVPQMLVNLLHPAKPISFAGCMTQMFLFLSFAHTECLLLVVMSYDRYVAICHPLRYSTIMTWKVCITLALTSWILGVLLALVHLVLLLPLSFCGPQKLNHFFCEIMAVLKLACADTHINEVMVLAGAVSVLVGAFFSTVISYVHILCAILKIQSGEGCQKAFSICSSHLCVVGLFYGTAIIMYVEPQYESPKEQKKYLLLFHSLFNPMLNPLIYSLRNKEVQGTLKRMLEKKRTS
In short: as §1

OR2A2 = test system: T6, OR2A2
T6 sequence (whole entry): T4 sequence (whole entry) with F280L
In short: as §1

OR2A4 (Homo sapiens) = target: T7, OR2A4 (Homo sapiens) (UniProt O95047)
T7 sequence (whole entry): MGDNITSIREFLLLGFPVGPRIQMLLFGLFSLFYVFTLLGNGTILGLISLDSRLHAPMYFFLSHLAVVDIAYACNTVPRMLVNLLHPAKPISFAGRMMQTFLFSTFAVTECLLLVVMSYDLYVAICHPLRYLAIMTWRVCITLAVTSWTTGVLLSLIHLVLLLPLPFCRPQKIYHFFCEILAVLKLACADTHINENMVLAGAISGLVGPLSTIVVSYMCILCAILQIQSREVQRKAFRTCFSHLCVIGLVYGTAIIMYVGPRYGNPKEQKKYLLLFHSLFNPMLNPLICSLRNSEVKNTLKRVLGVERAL
In short: as §1

OR2A5 (Homo sapiens) = target: T8, OR2A5 (Homo sapiens) (UniProt Q96R48)
T8 sequence (whole entry): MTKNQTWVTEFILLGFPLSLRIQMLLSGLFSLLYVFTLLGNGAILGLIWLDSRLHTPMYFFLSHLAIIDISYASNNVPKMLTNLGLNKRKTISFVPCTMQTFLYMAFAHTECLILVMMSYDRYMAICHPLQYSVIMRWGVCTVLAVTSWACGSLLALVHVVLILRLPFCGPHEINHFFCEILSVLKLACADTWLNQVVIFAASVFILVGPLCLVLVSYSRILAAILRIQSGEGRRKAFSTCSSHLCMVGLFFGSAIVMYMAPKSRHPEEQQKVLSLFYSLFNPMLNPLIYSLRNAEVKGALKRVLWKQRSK
In short: as §1

OR2A5 I126V A202S A255T = test system: T9, OR2A5 I126V A202S A255T
T9 sequence (whole entry): T8 sequence (whole entry) with I126V, A202S, A255T
In short: as §1

OR2A7 (Homo sapiens) = target: T10, OR2A7 (Homo sapiens) (UniProt Q96R45)
T10 sequence (whole entry): T7 sequence (whole entry) with R9T, R238C, V250F
In short: as §1

OR2A7 = test system: T11, OR2A7
T11 sequence (whole entry): T7 sequence (whole entry) with R238C, V250F
In short: as §1

OR2AE1 (Homo sapiens) = target: T12, OR2AE1 (Homo sapiens) (UniProt Q8NHA4)
T12 sequence (whole entry): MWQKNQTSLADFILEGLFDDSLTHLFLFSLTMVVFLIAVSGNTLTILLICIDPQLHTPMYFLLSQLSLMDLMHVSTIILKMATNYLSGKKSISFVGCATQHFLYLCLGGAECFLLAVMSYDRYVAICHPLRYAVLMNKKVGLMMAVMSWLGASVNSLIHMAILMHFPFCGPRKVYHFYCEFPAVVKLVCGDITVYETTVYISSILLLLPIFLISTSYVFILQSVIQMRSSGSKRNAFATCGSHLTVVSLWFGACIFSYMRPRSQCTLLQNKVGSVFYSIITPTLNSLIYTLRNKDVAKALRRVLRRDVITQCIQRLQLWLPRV
In short: as §1

OR2AG1 (Homo sapiens) = target: T13, OR2AG1 (Homo sapiens) (UniProt Q9H205)
T13 sequence (whole entry): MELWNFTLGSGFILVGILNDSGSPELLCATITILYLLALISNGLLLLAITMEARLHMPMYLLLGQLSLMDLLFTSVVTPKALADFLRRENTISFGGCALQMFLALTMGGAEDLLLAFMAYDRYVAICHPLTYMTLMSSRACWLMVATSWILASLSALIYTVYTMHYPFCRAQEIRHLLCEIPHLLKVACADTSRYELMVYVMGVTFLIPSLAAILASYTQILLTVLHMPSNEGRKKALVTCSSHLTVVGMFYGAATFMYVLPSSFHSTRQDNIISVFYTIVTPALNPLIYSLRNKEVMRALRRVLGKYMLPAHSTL
In short: as §1

OR2AG2 (Homo sapiens) = target: T14, OR2AG2 (Homo sapiens) (UniProt A6NM03)
T14 sequence (whole entry): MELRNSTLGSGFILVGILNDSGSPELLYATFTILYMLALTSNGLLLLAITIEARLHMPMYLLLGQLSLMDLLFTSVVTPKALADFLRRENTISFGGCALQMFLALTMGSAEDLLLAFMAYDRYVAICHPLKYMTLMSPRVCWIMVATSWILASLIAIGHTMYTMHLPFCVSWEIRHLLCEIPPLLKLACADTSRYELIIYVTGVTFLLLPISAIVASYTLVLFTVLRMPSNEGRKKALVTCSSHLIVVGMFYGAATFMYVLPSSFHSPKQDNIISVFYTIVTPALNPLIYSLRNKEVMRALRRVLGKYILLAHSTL
In short: as §1

OR2AK2 (Homo sapiens) = target: T15, OR2AK2 (Homo sapiens) (UniProt Q8NG84)
T15 sequence (whole entry): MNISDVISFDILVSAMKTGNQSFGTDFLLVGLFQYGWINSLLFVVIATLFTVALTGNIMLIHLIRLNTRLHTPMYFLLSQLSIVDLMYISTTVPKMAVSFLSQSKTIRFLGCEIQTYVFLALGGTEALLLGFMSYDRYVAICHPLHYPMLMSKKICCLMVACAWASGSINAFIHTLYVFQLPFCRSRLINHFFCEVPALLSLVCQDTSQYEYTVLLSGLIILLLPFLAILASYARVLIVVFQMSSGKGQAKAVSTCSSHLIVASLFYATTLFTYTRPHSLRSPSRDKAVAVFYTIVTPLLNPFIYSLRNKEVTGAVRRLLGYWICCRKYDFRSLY
In short: as §1

OR2AP1 (Homo sapiens) = target: T16, OR2AP1 (Homo sapiens) (UniProt Q8NGE2)
T16 sequence (whole entry): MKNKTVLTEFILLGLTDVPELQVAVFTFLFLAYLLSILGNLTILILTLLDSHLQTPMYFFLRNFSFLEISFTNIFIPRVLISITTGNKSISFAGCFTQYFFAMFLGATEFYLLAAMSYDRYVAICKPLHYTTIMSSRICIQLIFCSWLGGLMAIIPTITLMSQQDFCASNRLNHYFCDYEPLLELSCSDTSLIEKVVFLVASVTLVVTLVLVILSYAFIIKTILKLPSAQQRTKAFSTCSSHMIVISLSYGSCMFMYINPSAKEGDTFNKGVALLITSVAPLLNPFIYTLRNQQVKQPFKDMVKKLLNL
In short: as §1

OR2AT4 (Homo sapiens) = target: T17, OR2AT4 (Homo sapiens) (UniProt A6NND4)
T17 sequence (whole entry): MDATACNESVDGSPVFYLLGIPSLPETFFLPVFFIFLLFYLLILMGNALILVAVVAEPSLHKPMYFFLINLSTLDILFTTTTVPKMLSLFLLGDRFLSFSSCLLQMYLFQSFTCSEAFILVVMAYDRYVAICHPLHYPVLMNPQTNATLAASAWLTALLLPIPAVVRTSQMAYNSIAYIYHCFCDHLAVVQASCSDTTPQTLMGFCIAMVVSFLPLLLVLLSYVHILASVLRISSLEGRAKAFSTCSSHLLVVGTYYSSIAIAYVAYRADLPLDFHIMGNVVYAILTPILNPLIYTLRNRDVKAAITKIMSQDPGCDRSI
In short: as §1

OR2B11 (Homo sapiens) = target: T18, OR2B11 (Homo sapiens) (UniProt Q5JQS5)
T18 sequence (whole entry): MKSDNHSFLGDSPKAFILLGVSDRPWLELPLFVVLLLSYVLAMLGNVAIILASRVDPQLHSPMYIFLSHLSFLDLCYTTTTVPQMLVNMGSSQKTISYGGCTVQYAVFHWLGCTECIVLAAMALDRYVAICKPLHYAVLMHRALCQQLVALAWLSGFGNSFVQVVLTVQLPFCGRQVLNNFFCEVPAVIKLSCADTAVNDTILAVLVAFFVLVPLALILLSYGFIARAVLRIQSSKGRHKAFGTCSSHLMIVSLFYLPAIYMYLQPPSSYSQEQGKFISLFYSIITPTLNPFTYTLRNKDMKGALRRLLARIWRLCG
In short: as §1

OR2B2 (Homo sapiens) = target: T19, OR2B2 (Homo sapiens) (UniProt Q9GZK3)
T19 sequence (whole entry): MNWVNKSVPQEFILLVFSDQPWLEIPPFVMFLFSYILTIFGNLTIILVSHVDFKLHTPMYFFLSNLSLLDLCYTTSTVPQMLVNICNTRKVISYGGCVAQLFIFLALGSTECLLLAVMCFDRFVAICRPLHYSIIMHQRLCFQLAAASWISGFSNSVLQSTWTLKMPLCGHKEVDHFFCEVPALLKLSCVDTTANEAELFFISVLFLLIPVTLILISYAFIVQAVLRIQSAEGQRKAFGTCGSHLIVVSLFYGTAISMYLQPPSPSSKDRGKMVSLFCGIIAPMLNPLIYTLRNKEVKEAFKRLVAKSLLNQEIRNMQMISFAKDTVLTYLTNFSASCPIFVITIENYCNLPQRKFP
In short: as §1

Measured: odorant receptor agonist call

Cc1cnc(C)c(C)n1
inactive: OR2A1 T73A R74C S168C | OR2A12 (Homo sapiens) | OR2A14 (Homo sapiens) | OR2A2 (Homo sapiens) | OR2A25 (Homo sapiens) | OR2A2 | OR2A4 (Homo sapiens) | OR2A5 (Homo sapiens) | OR2A5 I126V A202S A255T | OR2A7 (Homo sapiens) | OR2A7 | OR2AE1 (Homo sapiens) | OR2AG1 (Homo sapiens) | OR2AG2 (Homo sapiens) | OR2AK2 (Homo sapiens) | OR2AP1 (Homo sapiens) | OR2AT4 (Homo sapiens) | OR2B11 (Homo sapiens) | OR2B2 (Homo sapiens)
